Consider one compound from ChEMBL document CHEMBL1833940, “Discovery of 3-(2,6-dichloro-3,5-dimethoxy-phenyl)-1-{6-[4-(4-ethyl-piperazin-1-yl)-phenylamino]-pyrimidin-4-yl}-1-methyl-urea (NVP-BGJ398), a potent and selective inhibitor of the fibroblast growth factor receptor family of receptor tyrosine kinase” (J Med Chem, 2011).

Calls of active or inactive are those of the source. The rule behind the calls is not given here.

For one data set, the target named is Cytochrome P450 2C9 (Homo sapiens, UniProt P11712). As to the kind of experiment: Inhibition of CYP2C9 using MFC as substrate. The format is ADME. A digest of the protocol: (§1)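 Human CYP450 inhibition was measured with isoform-specific fluorogenic probe substrates: CEC for 1A2 and 2C19, MFC for 2C9, AMMC for 2D6. Incubation was at 37 °C with an NADPH-regenerating system in 384-well format. Metabolite was quantified by fluorescence, and IC50 was obtained by curve fitting.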
Cytochrome P450 2C9, sequence (P11712 whole entry, canonical isoform): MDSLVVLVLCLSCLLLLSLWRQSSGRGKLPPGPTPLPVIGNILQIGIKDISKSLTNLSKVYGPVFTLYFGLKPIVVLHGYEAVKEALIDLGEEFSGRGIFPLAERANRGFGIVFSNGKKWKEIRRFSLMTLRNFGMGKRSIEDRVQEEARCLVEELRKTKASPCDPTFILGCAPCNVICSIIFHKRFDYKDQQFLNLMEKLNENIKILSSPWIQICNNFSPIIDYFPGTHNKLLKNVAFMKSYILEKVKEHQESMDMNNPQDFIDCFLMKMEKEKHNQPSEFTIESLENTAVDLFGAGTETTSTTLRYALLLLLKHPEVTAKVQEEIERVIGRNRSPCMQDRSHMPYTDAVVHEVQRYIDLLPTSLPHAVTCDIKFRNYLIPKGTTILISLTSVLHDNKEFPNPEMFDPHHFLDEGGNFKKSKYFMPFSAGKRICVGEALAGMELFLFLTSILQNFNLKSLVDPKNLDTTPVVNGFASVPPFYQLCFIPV

Data set [1] addresses MAP kinase-interacting serine/threonine-protein kinase 2 (Homo sapiens, UniProt Q9HBH9). As to the kind of experiment: Inhibition of recombinant MNK2. The procedure, abridged: (§2)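 Purified recombinant kinases under optimized conditions, with peptide substrates and ATP at each kinase's Km. Phosphorylation was read out by microfluidic mobility shift, and IC50 values were obtained.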

Data set [2] is described as follows: Tmax in Wistar rat at 10 mg/kg, po by LC-MS/MS analysis. It counts as ADME, organism-based. Also on record: dose 10 mg/kg, route oral. As to conditions: in vivo. A digest of the protocol: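 Female Wistar rats received 5 mg/kg iv into the femoral vein in NMP/PEG200 (1:9), or the monophosphate salt orally at 10 mg/kg (free base) in acetate buffer pH 4.6/PEG300. Serial sublingual plasma samples were taken from 0.083 to 24 h.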

The subject of data set [3] is Tumour. As to the kind of experiment: Drug uptake in tumour of nude Rowett rat bearing human RT112 cells at 4.25 mg/kg, po administered as a single dose after 3 hrs by LC-MS/MS analysis. The format is ADME, organism-based, Neoplasm, RT-112. Also noted: dose 4.25 mg/kg, route oral. Conditions: in vivo. The procedure, abridged: (§3)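 Nude Rowett rats bearing subcutaneous RT112 tumors (n = 4) received a single gavage of monophosphate salt at 4.25 or 8.51 mg/kg free base in acetate buffer pH 4.6/PEG300. Tumors were collected at intervals after dosing, frozen and homogenized in an equal volume of ice-cold PBS. Compound levels were measured by LC-MS/MS (LOQ 3 ng/mL).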

Data set [4] concerns the target Vascular endothelial growth factor receptor 2 (Homo sapiens, UniProt P35968). As to the kind of experiment: Inhibition of recombinant VEGFR2. A digest of the protocol:
as §2

For data set [5], the target named is Hepatocyte growth factor receptor (Homo sapiens, UniProt P08581). As to the kind of experiment: Inhibition of recombinant MET. A digest of the protocol: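 Purified recombinant kinases were tested under optimized conditions with peptide substrates. ATP was set at each kinase's Km. Phosphorylation was read out by microfluidic mobility shift, and IC50 values were determined.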
Hepatocyte growth factor receptor, sequence (P08581 whole entry): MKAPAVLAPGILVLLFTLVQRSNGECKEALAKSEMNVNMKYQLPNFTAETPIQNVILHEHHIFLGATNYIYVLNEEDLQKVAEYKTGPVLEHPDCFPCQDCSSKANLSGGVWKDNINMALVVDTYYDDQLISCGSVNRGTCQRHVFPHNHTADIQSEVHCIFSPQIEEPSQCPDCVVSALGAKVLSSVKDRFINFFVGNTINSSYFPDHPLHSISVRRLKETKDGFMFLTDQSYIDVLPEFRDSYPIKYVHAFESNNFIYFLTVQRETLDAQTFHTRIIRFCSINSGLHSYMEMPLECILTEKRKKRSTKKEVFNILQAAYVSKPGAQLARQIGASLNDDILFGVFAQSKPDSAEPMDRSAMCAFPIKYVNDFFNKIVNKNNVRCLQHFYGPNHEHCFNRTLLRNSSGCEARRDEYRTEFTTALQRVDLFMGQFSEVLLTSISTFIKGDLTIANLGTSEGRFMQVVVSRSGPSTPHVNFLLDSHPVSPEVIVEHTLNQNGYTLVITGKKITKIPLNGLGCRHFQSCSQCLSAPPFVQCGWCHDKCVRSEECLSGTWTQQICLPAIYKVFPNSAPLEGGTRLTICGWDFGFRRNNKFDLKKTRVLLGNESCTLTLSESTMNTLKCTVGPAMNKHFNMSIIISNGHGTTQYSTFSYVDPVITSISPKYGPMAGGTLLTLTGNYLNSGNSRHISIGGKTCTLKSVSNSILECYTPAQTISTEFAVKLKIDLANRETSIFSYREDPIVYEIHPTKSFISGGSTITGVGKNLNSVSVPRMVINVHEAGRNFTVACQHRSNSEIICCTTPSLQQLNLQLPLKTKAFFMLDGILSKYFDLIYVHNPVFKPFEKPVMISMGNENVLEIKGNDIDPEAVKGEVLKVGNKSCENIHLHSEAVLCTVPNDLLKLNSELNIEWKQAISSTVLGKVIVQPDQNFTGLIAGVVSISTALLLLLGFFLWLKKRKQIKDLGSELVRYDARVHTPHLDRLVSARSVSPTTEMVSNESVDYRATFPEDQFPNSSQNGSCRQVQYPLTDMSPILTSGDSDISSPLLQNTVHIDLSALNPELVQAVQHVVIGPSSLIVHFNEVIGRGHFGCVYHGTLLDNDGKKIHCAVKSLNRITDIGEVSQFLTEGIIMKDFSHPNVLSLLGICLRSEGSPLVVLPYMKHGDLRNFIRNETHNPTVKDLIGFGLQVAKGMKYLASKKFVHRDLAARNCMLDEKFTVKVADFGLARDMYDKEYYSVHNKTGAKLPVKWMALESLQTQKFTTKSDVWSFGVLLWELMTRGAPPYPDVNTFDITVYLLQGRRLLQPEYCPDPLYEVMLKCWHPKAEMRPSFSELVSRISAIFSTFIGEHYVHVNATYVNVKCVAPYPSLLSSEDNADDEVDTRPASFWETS

A further data set addresses Insulin receptor (Homo sapiens, UniProt P06213). As to the kind of experiment: Inhibition of recombinant INSR. The procedure, abridged:
as §2

Data set [6] can be described thus: Apparent terminal half life in Wistar rat at 10 mg/kg, po by LC-MS/MS analysis. Also on record: dose 10 mg/kg, route oral. The format is ADME, organism-based. As to conditions: in vivo, read-out: t1/2 lambda z (converted). The procedure, abridged:
(§4)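 Female Wistar rats. IV: 5 mg/kg into the femoral vein as a solution in NMP/PEG200 (1:9, v/v). Oral: monophosphate salt at 10 mg/kg (free base equivalents) as a solution in acetic acid–acetate buffer pH 4.6/PEG300. Plasma was taken by sublingual bleeding at 0.083–24 h, from staggered groups (n = 4) or one sequentially bled group. Assayed by LC-MS/MS (LOQ 10 ng/mL); noncompartmental analysis.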

Data set [7] relates to Rattus norvegicus. As to the kind of experiment: Inhibition of FGFR autophosphorylation in RT112 tumor bearing nude rowett rat assessed as decrease in pFRS2 concentration at 8.51 mg/kg, po administered as a single dose after 16 hrs by Western blot analysis. Also noted: dose 8.51 mg/kg. The format is functional, organism-based. A digest of the protocol:
(§5)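 RT112 subcutaneous xenografts in female nude Rowett rats (n = 4). Single oral gavage of the monophosphate salt at 4.25 or 8.51 mg/kg (free base equivalents) in acetic acid–acetate buffer pH 4.6/PEG300 (1:1). Tumors were collected at time points up to 24 h, frozen, homogenized and lysed. Western blots probed pFRS2(Tyr196) and pMAPK, with total FRS2, total MAPK or β-tubulin as loading controls.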

The test system of data set [8] is Tumour. As to the kind of experiment: Drug uptake in tumour of nude Rowett rat bearing human RT112 cells at 4.25 mg/kg, po administered as a single dose after 24 hrs by LC-MS/MS analysis. The format is ADME, organism-based, Neoplasm, RT-112. Also on record: dose 4.25 mg/kg, route oral. As to conditions: in vivo. The procedure, abridged: as §3
Data set [9] is described as follows: Apparent terminal half life in Wistar rat at 5 mg/kg, iv by LC-MS/MS analysis. The format is ADME, organism-based. Also noted: dose 5 mg/kg, route intravenous. Conditions: in vivo, read-out: t1/2 lambda z (converted). The procedure, abridged:
as §4

Data set [10] deals with Mus musculus. As to the kind of experiment: Toxicity in athymic nude mouse xenografted with human RT112 cells/luc1 assessed as increase in body weight at 30 mg/kg, po administered for 12 days. Conditions: in vivo, 288 h.
Another data set has as its system UMUC3. As to the kind of experiment: Antiproliferative activity against human UM-UC-3 cells after 72 hrs. As to conditions: UMUC3, 72 h. It counts as functional, cell-based. A digest of the protocol:
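Bladder cancer lines from ATCC or DSMZ were seeded in 96-well plates (RT4, RT112 at 8500 cells/well; others at 5000 cells/well) in growth medium. Compound dilutions or DMSO were added 24 h later and incubated 72 h. Cells were fixed with glutaraldehyde, stained with 0.05% methylene blue and eluted with 3% HCl, then OD650 nm was read.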

Data set [11] concerns the target Cyclin-dependent kinase 1 (Homo sapiens, UniProt P06493). As to the kind of experiment: Inhibition of recombinant CDK1. A digest of the protocol:
(§6)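 Purified recombinant kinases under optimized conditions with peptide substrates. ATP was set at each kinase's Km. Phosphorylation was read by microfluidic mobility-shift separation of substrate and product; IC50 determined.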

The target of data set [12] is Rho-associated protein kinase 2 (Homo sapiens, UniProt O75116). As to the kind of experiment: Inhibition of recombinant ROCK2. The procedure, abridged: as §6
Data set [13] addresses Serine/threonine-protein kinase mTOR (Homo sapiens, UniProt P42345). As to the kind of experiment: Inhibition of recombinant mTOR by luminescent kinase assay.
The target of data set [14] is Mitogen-activated protein kinase 12 (Homo sapiens, UniProt P53778). As to the kind of experiment: Inhibition of recombinant p38-gamma. A digest of the protocol: as §6
Mitogen-activated protein kinase 12, sequence (P53778 whole entry): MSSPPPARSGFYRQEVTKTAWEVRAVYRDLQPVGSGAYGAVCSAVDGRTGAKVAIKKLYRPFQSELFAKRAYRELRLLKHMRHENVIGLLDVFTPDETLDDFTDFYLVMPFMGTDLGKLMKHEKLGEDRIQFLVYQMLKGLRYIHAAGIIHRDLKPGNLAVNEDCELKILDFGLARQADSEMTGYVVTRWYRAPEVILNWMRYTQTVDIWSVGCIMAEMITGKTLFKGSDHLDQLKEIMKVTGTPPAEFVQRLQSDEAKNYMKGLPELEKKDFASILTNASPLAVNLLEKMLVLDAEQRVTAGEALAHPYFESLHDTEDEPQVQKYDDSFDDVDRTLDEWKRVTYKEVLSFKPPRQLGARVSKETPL
Data set [15] has as its system Tumour. As to the kind of experiment: Drug uptake in tumor of nude rowett rat bearing human RT112 cells at 8.51 mg/kg, po administered as a single dose after 3 hrs by LC-MS/MS analysis. It counts as ADME, organism-based, Neoplasm, RT-112. Also noted: dose 8.51 mg/kg, route oral. Conditions: in vivo. A digest of the protocol:
as §3

Data set [16] has as its target MAP kinase-activated protein kinase 5 (Homo sapiens, UniProt Q8IW41). As to the kind of experiment: Inhibition of recombinant MK5. A digest of the protocol:
as §6

For data set [17], the species on record is Rattus norvegicus. As to the kind of experiment: Hepatic blood flow in Wistar rat. The format is ADME, organism-based, Liver.
In the next data set the target is Cytochrome P450 2D6 (Homo sapiens, UniProt P10635). As to the kind of experiment: Inhibition of CYP2D6 using AMMC as substrate. The format is ADME. The procedure, abridged:
as §1

Data set [18] relates to Rattus norvegicus. As to the kind of experiment: Inhibition of FGFR autophosphorylation in RT112 tumour bearing nude Rowett rat assessed as decrease in pMAPK concentration at 8.51 mg/kg, po administered as a single dose after 16 hrs by Western blot analysis. It counts as functional, organism-based. Also noted: dose 8.51 mg/kg. A digest of the protocol:
as §5

The test system of data set [19] is Mus musculus. As to the kind of experiment: Toxicity in athymic nude mouse xenografted with human RT112 cells assessed as weight loss at 10 mg/kg, po administered for 12 days. The format is organism-based, RT-112. Also on record: dose 10 mg/kg, route oral. Conditions: in vivo, 288 h. A digest of the protocol: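 Female athymic nude mice carried orthotopic RT112/luc1 bladder tumors. Starting 14 days after inoculation, they were dosed orally at 0, 10 or 30 mg/kg/qd for 12 days as a suspension in PEG300/D5W (2:1). Body weight was recorded during treatment. Data are means ± SEM; ANOVA with Dunnett's test versus vehicle.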

Data set [20] relates to Rattus norvegicus. As to the kind of experiment: Inhibition of FGFR autophosphorylation in RT112 tumor bearing nude rowett rat assessed as decrease in pFRS2 concentration at 4.25 mg/kg, po administered as a single dose by Western blot analysis. It counts as functional, organism-based. Also noted: dose 4.25 mg/kg. A digest of the protocol: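 RT112 tumor-bearing nude Rowett rats (n = 4) received a single oral dose of monophosphate salt at 4.25 or 8.51 mg/kg free base. Tumors were collected at time points up to 24 h and lysed in Tris/Triton buffer with vanadate and protease inhibitors. Western blots were run for pFRS2(Tyr196) and pMAPK, with total FRS2, total MAPK or β-tubulin as loading controls.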
(In general: In western blotting, separated proteins are transferred to a membrane and probed.)

MAP kinase-activated protein kinase 5, sequence (Q8IW41 whole entry): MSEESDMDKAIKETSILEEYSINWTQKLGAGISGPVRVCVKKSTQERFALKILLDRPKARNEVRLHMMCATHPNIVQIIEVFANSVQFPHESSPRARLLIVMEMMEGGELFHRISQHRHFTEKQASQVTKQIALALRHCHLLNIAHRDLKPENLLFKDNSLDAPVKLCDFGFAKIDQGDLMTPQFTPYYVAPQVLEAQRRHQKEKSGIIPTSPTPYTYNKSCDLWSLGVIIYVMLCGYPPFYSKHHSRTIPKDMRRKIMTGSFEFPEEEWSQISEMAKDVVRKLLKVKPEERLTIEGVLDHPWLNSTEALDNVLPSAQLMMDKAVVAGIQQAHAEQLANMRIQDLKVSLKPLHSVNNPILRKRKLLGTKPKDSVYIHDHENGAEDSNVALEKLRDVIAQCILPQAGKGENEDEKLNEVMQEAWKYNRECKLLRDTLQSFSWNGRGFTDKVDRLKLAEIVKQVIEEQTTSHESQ
Cyclin-dependent kinase 1, sequence (P06493 whole entry): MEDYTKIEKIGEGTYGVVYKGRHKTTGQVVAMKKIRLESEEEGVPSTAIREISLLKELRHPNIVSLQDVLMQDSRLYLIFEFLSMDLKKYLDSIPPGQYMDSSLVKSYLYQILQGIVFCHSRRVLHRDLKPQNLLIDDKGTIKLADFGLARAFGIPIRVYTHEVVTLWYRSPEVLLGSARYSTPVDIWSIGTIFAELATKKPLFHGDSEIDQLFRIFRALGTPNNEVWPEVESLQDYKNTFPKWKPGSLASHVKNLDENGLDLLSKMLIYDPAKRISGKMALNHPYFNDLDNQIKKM
Vascular endothelial growth factor receptor 2, sequence (P35968 whole entry): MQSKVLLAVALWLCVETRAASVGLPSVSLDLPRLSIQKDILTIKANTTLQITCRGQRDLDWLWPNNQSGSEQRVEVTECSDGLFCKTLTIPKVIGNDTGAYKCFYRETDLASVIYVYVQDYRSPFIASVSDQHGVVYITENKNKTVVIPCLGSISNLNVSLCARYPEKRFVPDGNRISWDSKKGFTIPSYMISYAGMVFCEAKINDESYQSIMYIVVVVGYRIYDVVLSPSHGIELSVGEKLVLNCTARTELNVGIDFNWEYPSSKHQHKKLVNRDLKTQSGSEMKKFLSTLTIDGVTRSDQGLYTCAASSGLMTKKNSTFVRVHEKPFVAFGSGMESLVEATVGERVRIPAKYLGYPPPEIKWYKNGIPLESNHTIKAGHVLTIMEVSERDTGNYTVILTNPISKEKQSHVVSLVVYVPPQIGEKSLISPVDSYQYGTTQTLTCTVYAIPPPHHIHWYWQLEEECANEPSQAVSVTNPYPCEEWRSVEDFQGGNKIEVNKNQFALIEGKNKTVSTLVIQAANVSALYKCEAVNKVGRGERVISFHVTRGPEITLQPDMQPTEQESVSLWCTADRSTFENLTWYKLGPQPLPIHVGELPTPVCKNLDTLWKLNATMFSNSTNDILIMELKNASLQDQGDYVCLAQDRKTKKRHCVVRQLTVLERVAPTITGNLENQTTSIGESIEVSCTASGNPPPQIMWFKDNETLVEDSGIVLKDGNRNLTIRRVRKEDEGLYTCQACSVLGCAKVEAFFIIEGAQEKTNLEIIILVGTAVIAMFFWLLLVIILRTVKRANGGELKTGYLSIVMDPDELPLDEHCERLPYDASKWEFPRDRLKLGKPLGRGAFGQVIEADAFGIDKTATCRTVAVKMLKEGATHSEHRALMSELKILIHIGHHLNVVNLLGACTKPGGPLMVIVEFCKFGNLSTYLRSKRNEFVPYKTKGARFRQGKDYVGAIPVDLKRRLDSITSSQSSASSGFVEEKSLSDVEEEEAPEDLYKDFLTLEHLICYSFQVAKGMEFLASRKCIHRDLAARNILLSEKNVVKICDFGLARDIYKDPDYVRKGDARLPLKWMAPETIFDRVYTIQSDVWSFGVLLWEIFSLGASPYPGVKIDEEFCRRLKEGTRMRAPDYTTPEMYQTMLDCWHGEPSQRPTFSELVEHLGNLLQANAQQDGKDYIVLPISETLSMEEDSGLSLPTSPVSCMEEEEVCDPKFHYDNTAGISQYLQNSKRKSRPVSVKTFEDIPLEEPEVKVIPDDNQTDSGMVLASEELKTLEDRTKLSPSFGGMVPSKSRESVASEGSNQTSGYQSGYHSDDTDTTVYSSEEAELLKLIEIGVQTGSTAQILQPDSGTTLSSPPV
Cytochrome P450 2D6, sequence (P10635 whole entry): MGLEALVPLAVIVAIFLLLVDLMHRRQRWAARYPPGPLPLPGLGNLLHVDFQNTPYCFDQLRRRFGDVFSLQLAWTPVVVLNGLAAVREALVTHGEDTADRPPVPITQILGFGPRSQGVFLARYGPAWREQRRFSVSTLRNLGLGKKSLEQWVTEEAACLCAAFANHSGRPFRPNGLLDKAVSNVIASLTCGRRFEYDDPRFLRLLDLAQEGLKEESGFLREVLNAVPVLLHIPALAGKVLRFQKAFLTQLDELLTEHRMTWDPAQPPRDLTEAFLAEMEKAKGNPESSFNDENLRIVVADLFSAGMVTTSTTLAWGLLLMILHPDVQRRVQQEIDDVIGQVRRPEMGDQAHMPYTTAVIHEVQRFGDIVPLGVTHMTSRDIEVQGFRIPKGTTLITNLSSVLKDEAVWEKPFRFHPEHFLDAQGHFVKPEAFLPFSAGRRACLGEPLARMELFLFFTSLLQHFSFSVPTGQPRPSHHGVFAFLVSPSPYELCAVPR

Regarding `CCN1CCN(c2ccc(Nc3cc(N(C)C(=O)Nc4c(Cl)c(OC)cc(OC)c4Cl)ncn3)cc2)CC1.O=P(O)(O)O` [INFIGRATINIB PHOSPHATE], the IC50 (in general, the concentration that gives 50% inhibition) at Cytochrome P450 2C9 is > 10 µM; in data set [1], > 10 µM; in [4], 0.18 µM; in data set [5] it was > 10 µM; on Insulin receptor it was > 10 µM; in the data set on UMUC3, > 3 µM. Besides, the IC50 (in data set [11]; in [12]; in [13]; in data set [14]; in [16]; against Cytochrome P450 2D6) was > 10 µM each time. Further, in data set [2], the Tmax (as a rule, the time from dosing to the highest level) is 4 h. The Drug uptake in the data set with Tumour [3] is reported as 0.83 nmol/g; in the data set on Tumour [8], 0.12 nmol/g; with Tumour [15], 1.96 nmol/g. In addition, the values for the half-life in data set [6] and in [9] were 4.8 h and 4.5 h, respectively. Moreover, the inhibition result in the data set on Rattus norvegicus [7], in the data set with Rattus norvegicus [18] and in the data set on Rattus norvegicus [20] was “Active” each time. Also, the Activity with Mus musculus [10] is listed as 10%; with Mus musculus [19] it was “Non-toxic”. In the data set filed under Rattus norvegicus [17], this compound displayed a QH of 55 mL/min/kg.
